ChEMBL document CHEMBL1759840, “2,3-Substituted quinoxalin-6-amine analogs as antiproliferatives: a structure-activity relationship study” (2011)
Activity calls are given as the source filed them. The rule behind the calls is not given here.

Assays:
Type in all cases: functional
[1] = system: A549; experiment: Growth inhibition of human A549 cells at 20 uM after 72 hrs by alamar blue assay; settings: for inhibition of growth at 20 µM: A549, 72 h, read-out: GI
In short: (§1)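 Single-concentration screen at 20 μM with 72 h exposure across a panel of cancer lines: lung A549, pancreatic AsPC1, colon HT29, breast MDA-MB-231, prostate PC3, ovarian SKOV3 and bone U2OS. Growth inhibition read after 72 h.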

[2] = system: ASPC1; experiment: Growth inhibition of human AsPC1 cells at 20 uM after 72 hrs by alamar blue assay; settings: for inhibition of growth at 20 µM: ASPC1, 72 h, read-out: GI; in short: as §1
[3] = system: HT-29; experiment: Growth inhibition of human HT-29 cells at 20 uM after 72 hrs by alamar blue assay; settings: for inhibition of growth at 20 µM: HT-29, 72 h, read-out: GI; in short: as §1
[4] = system: MDA-MB-231; experiment: Growth inhibition of human MDA-MB-231 cells at 20 uM after 72 hrs by alamar blue assay; settings: for inhibition of growth at 20 µM: MDA-MB-231, 72 h, read-out: GI; in short: as §1
[5] = system: PC-3; experiment: Growth inhibition of human PC3 cells at 20 uM after 72 hrs by alamar blue assay; settings: for inhibition of growth at 20 µM: PC-3, 72 h, read-out: GI; in short: as §1
[6] = system: SK-OV-3; experiment: Growth inhibition of human SKOV3 cells at 20 uM after 72 hrs by alamar blue assay; settings: for inhibition of growth at 20 µM: SK-OV-3, 72 h, read-out: GI; in short: as §1
[7] = system: U2OS; experiment: Growth inhibition of human U2OS cells at 20 uM after 72 hrs by alamar blue assay; settings: for inhibition of growth at 20 µM: read-out: GI; in short: as §1

Row | SMILES | inhibition of growth at 20 µM [1] [%] | inhibition of growth at 20 µM [2] [%] | inhibition of growth at 20 µM [3] [%] | inhibition of growth at 20 µM [4] [%] | inhibition of growth at 20 µM [5] [%] | inhibition of growth at 20 µM [6] [%] | inhibition of growth at 20 µM [7] [%] | growth inhibition (GI) [1] | growth inhibition (GI) [2] | growth inhibition (GI) [3] | growth inhibition (GI) [4] | growth inhibition (GI) [5] | growth inhibition (GI) [6] | growth inhibition (GI) [7]
1 | CC(=O)Nc1ccc2nc(C)c(C)nc2c1 | 23.4 | 26.2 | 31.7 | 25.7 | 21.8 | 4 | 31.4 |  |  |  |  |  |  | 
2 | S=C(Nc1ccccc1)Nc1ccc2nc(-c3cccs3)c(-c3cccs3)nc2c1 |  |  |  |  |  |  |  | inactive | inactive | inactive | inactive | inactive | inactive | inactive
3 | Cc1nc2ccc(NC(=O)N3CCCCC3)cc2nc1C |  |  |  |  |  |  |  | inactive | inactive | inactive | inactive | inactive | inactive | inactive
4 | Cc1ccc(S(=O)(=O)N(c2ccc3nc(-c4ccco4)c(-c4ccco4)nc3c2)S(=O)(=O)c2ccc(C)cc2)cc1 |  |  |  |  |  |  |  | inactive | inactive | inactive | inactive | inactive | inactive | inactive
5 | O=C(Nc1ccc2nc(-c3ccco3)c(-c3ccco3)nc2c1)NN1CCC(Cc2ccccc2)CC1 | 93.1 | > 100 | 55.2 | 90.8 | > 100 | 47.6 | 80.3 |  |  |  |  |  |  | 
6 | CC(=O)Nc1ccc2nc(-c3ccccc3)c(-c3ccccc3)nc2c1 |  |  |  |  |  |  |  | inactive | inactive | inactive | inactive | inactive | inactive | inactive
7 | S=C(Nc1ccccc1)Nc1ccc2nc(-c3ccco3)c(-c3ccco3)nc2c1 | 18 |  | 26.1 | 19.1 | 56.8 |  | 21.4 |  | inactive |  |  |  | inactive | 
8 | O=[N+]([O-])c1ccc(NC(=S)Nc2ccc3nc(-c4ccccc4)c(-c4ccccc4)nc3c2)cc1 | 16.6 | 55.5 | 81.2 | 72.6 | 81 | 55.8 | 76.1 |  |  |  |  |  |  | 
9 | O=C(Nc1ccccc1)Nc1ccc2nc(-c3ccccc3)c(-c3ccccc3)nc2c1 |  |  |  |  |  |  |  | inactive | inactive | inactive | inactive | inactive | inactive | inactive
10 | O=C(Nc1ccc(F)cc1)Nc1ccc2nc(-c3ccco3)c(-c3ccco3)nc2c1 | > 100 | > 100 | 74.2 | 38.4 | 90.7 |  | 55.6 |  |  |  |  |  | inactive | 
11 | O=C(Nc1ccc2nc(-c3ccccc3)c(-c3ccccc3)nc2c1)N1CCCC1 | 11 | 29.4 |  | 16.7 | 56.9 | 18.5 | 54.2 |  |  | inactive |  |  |  | 
12 | Cc1nc2ccc(NC(=O)NN3CCC(Cc4ccccc4)CC3)cc2nc1C | 40.3 |  | 16.3 | 12.4 | 30.6 | 8.9 | 33.5 |  | inactive |  |  |  |  | 
13 | O=C(Nc1ccccc1)Nc1ccc2nc(-c3ccco3)c(-c3ccco3)nc2c1 | 54.6 | 9.6 | 52.1 | 31.3 | 70.6 | 24.7 | 59.6 |  |  |  |  |  |  | 
14 | Cc1nc2ccc(NC(=O)Nc3ccccc3)cc2nc1C |  |  |  |  |  |  |  | inactive | inactive | inactive | inactive | inactive | inactive | inactive
15 | CC(=O)Nc1ccc2nc(-c3ccco3)c(-c3ccco3)nc2c1 | 57.8 |  | 7.6 | 20.3 | 57.7 | 9 |  |  | inactive |  |  |  |  | inactive
16 | CC(=O)Nc1ccc2nc(-c3cccs3)c(-c3cccs3)nc2c1 |  |  |  |  |  |  |  | inactive | inactive | inactive | inactive | inactive | inactive | inactive
17 | O=C(Nc1ccc2nc(-c3ccco3)c(-c3ccco3)nc2c1)N1CCOCC1 | 39.7 |  | 19.4 | 10.9 | 48.9 |  |  |  | inactive |  |  |  | inactive | inactive
18 | S=C(Nc1ccccc1)Nc1ccc2nc(-c3ccccc3)c(-c3ccccc3)nc2c1 |  |  |  |  |  |  |  | inactive | inactive | inactive | inactive | inactive | inactive | inactive
19 | O=C(Nc1ccc(Cl)cc1)Nc1ccc2nc(-c3ccco3)c(-c3ccco3)nc2c1 | 99.2 | 81.1 | 86.3 | 92.5 | 86.4 | 55.8 | 87.4 |  |  |  |  |  |  | 
20 | O=C(Nc1ccc(-c2ccccc2)cc1)Nc1ccc2nc(-c3ccco3)c(-c3ccco3)nc2c1 | 13.8 |  | 72.4 | 50.2 | 88.5 |  | 46.9 |  | inactive |  |  |  | inactive | 
21 | Cc1ccc(S(=O)(=O)Nc2ccc3nc(-c4ccccc4)c(-c4ccccc4)nc3c2)cc1 |  |  |  |  |  |  |  | inactive | inactive | inactive | inactive | inactive | inactive | inactive
22 | O=C(Nc1ccccc1)Nc1ccc2nc(-c3cccs3)c(-c3cccs3)nc2c1 |  |  |  |  |  |  |  | inactive | inactive | inactive | inactive | inactive | inactive | inactive
